Results of several laboratories.
Target: Tyrosine-protein kinase receptor UFO (AXL, Homo sapiens, UniProt P30530)
Sequence (P30530 1-894, as in one of the studies): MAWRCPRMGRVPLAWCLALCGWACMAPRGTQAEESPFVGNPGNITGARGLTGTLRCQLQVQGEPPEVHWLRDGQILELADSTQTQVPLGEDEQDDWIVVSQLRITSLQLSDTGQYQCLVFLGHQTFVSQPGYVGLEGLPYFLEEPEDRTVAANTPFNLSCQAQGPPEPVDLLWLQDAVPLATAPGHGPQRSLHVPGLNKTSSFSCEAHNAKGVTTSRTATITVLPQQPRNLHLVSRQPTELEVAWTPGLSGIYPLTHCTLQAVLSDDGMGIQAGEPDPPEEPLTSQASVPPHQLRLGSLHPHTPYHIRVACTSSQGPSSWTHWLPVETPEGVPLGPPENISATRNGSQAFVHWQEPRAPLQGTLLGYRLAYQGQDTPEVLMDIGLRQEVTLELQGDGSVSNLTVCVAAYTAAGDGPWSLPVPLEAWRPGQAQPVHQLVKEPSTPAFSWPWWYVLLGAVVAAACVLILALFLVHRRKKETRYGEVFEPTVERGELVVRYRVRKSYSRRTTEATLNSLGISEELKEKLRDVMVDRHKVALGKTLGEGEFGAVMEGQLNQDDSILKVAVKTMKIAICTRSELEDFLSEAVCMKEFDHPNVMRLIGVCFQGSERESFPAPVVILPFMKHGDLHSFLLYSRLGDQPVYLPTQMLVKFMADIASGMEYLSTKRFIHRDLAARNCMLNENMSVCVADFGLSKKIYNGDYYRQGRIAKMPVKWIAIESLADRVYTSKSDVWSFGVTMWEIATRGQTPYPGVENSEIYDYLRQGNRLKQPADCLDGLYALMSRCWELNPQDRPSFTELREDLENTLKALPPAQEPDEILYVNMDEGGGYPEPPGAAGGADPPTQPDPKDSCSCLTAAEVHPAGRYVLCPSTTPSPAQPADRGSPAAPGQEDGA

SMILES	assay	setting	quantity	value
CN([C@@H]1CCc2c(CC(=O)O)c3ccccc3n2C1)S(=O)(=O)c1ccc(F)cc1	cell-free assay, competition with immobilised ligand	1 µM	remaining binding	100%
COc1cc2c(Nc3ccc(Br)cc3F)ncnc2cc1OCC1CCN(C)CC1	cell-free assay	0.5 µM	remaining signal	55%
CN(C)C(=O)Cn1cc(-c2nc([C@@](C)(c3ccc(-c4cnc(N)nc4)cc3)C3CC3)no2)cn1	cell-free assay, competition with immobilised ligand	1 µM	remaining binding	98%
Cc1ccc(Nc2nccc(N(C)c3ccc4c(C)n(C)nc4c3)n2)cc1S(N)(=O)=O	cell-free assay	0.5 µM	remaining signal	78.1%
COc1ccc2cc(OCC3(C(=O)O)CN(C(=O)c4ccc(F)cc4)C3)ccc2c1	cell-free assay, competition with immobilised ligand	1 µM	remaining binding	100%
CC/C(=N\NC(=O)NCc1cccc(O)c1)c1ccc(O)c(C)c1O	enzyme activity, inhibitor	0.1 µM	inhibition	1.3%
Cc1ccc(C(=O)Nc2ccc(CN3CCN(C)CC3)c(C(F)(F)F)c2)cc1C#Cc1cnc2cccnn12	enzyme activity	23.5 nM	remaining activity	45%
CC(=O)N1CCC(c2ccc(C(=O)NC(=N)N)cc2C(F)(F)F)CC1	cell-free assay, competition with immobilised ligand	1 µM	remaining binding	100%
Cc1[nH]c(/C=C2\C(=O)Nc3ccc(F)cc32)c(C)c1C(=O)N[C@H]1CCN(C(=O)N(C)C)C1	enzyme activity, inhibitor	0.1 µM	remaining activity	89%
CCN(CC)CCNC(=O)c1c(C)[nH]c(/C=C2\C(=O)Nc3ccc(F)cc32)c1C	enzyme activity, inhibitor	10 µM	inhibition	94%
Cc1cc(C)c(-n2ccn3nc(-c4cccnc4)cc23)cc1NC(=O)c1cc(C#N)cc(S(F)(F)(F)(F)F)c1	cell-free assay, competition with immobilised ligand	0.1 µM	remaining binding	80.5%
CS(=O)(=O)CCNCc1ccc(-c2ccc3ncnc(Nc4ccc(OCc5cccc(F)c5)c(Cl)c4)c3c2)o1	cell-free assay	0.5 µM	remaining signal	96.2%
COc1cc2nccc(Oc3ccc(NC(=O)c4c5n(n(-c6ccc(F)cc6)c4=O)CCCC5)cc3)c2cc1OC	enzyme activity, inhibitor	0.1 µM	inhibition	93%
CNC(=O)Nc1ccc2c(c1)[C@@]1(CC2)OC(=O)N(CC(=O)N(Cc2ccc(F)cc2)[C@@H](C)C(F)(F)F)C1=O	cell-free assay, competition with immobilised ligand	1 µM	remaining binding	67%
CNCc1ccc(-c2cc(-c3nc(-c4ccc(S(=O)(=O)C(C)C)cc4)cnc3N)on2)cc1	enzyme activity, inhibitor	0.4 µM	inhibition	27%
CNCc1ccccc1-c1csc([C@H](C)Nc2nc(C)nc3cc(OC)c(OC)cc23)c1	cell-free assay, competition with immobilised ligand	1 µM	remaining binding	100%

SMILES	assay	setting	quantity	value
Cc1sc(C(=O)NC2COC2)cc1-n1cc(NC(=O)Nc2c(F)cccc2Cl)cn1	enzyme activity, inhibitor	10 µM	remaining activity	86.6%
CNC(=O)c1cc2c(Oc3ccc(NC(=O)C4(C(=O)Nc5ccc(F)cc5)CC4)cc3)ccnc2cc1OC	enzyme activity, inhibitor, radiometric	1 µM	inhibition	87%
CCCOc1ccc(OC)c(F)c1C(=O)c1ccc(C(=O)N[C@@H]2CNC[C@H]2NC(=O)c2ccc3[nH]ncc3c2)cc1	enzyme activity, inhibitor	10 µM	remaining activity	23%
CNC(=O)c1cc(Oc2ccc(NC(=O)Nc3ccc(Cl)c(C(F)(F)F)c3)cc2)ccn1	enzyme activity, inhibitor	0.3 µM	inhibition	3%
CC(C)(O)[C@H]1CC[C@H](Nc2ccc3ncc(-c4cccc(C(F)(F)F)c4)n3n2)CC1	enzyme activity, inhibitor	1 µM	remaining activity	78%
CCN(CC)CCNC(=O)c1c(C)[nH]c(/C=C2\C(=O)Nc3ccc(F)cc32)c1C	enzyme activity, inhibitor	0.1 µM	remaining activity	41%
Cc1ccc(C(=O)NCc2ccsc2)cc1C#Cc1cn(C(C)C)c2ncnc(N)c12	enzyme activity, inhibitor	1 µM	activity vs control	72%
N#CCCc1ccc2c(c1)-c1[nH]c3ccc([N+](=O)[O-])cc3c1CC(=O)N2	cell-free assay	0.5 µM	remaining signal	95.5%
CCCS(=O)(=O)Nc1ccc(F)c(C(=O)c2c[nH]c3ncc(-c4ccc(Cl)cc4)cc23)c1F	enzyme activity, inhibitor	1 µM	inhibition	< 10%
Cc1ccc(NC(=O)c2ccc(C)c(C(F)(F)F)c2)cc1C#Cc1nn(C2CCC(O)CC2)c2ncnc(N)c12 (centres unmarked)	cell-free assay	10 µM	remaining signal	56%
Clc1ccc(Nc2nnc(Cc3ccncc3)c3ccccc23)cc1	cell-free assay	0.5 µM	remaining signal	98.3%
CC(C)(C)c1nc(-c2cccc(NS(=O)(=O)c3c(F)cccc3F)c2F)c(-c2ccnc(N)n2)s1	enzyme activity, inhibitor, radiometric	1 µM	remaining activity	75%
O=c1cc(-c2cccc3c2Sc2ccccc2S3)oc(N2CCOCC2)c1	enzyme activity, inhibitor	0.5 µM	remaining activity	106%
COc1cc2ncnc(Nc3ccc(Oc4ccccc4)c(C)c3C)c2cc1OC	enzyme activity, inhibitor	1 µM	inhibition	-3%
CC1=C(C#N)[C@@H](c2ccc3[nH]nc(C)c3c2)C(C#N)=C(c2ccc(Cl)cc2)N1	cell-free assay, competition with immobilised ligand	1 µM	remaining binding	100%
CCN(CC)CCNC(=O)c1c(C)[nH]c(/C=C2\C(=O)Nc3ccc(Cl)cc32)c1C	enzyme activity, inhibitor	0.5 µM	remaining activity	25.2%
